SMILES strings stand for the structures. “Also recorded” adds a separate entry of the source. Some results are limits rather than exact numbers.

Data on 18 compounds can be found in article PMC8688139 (Journal of medicinal chemistry, 2019).

One data set is described as follows: Cytotoxicity assay. It is filed as cell-based, murine. As to conditions: mouse, 3T3-L1 cells.
The next data set deals with 3T3-L1 preadipocytes. Kind of data set: Preadipocyte differentiation assay. It is filed as cell-based, murine. The procedure, abridged: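 3T3-L1 cells (passages 1–16) seeded at 2.5 × 10^5/well on 0.1% gelatin. Day 0, 24 h after near-confluence: switched to induction DMEM (high glucose, 10% FBS, 0.5 mM IBMX). After 48 h: DMEM + 10% FBS + 10 µg/mL insulin. Negative control kept in non-differentiating medium; positive control differentiating medium + DMSO. Test compound 50–100 µM; run to day 7–10. Oil Red O stained; extracted dye read at 462 nm.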

The next data set concerns the target T1, Human GR (Homo sapiens, UniProt P04150).
T1 sequence (P04150 1-777): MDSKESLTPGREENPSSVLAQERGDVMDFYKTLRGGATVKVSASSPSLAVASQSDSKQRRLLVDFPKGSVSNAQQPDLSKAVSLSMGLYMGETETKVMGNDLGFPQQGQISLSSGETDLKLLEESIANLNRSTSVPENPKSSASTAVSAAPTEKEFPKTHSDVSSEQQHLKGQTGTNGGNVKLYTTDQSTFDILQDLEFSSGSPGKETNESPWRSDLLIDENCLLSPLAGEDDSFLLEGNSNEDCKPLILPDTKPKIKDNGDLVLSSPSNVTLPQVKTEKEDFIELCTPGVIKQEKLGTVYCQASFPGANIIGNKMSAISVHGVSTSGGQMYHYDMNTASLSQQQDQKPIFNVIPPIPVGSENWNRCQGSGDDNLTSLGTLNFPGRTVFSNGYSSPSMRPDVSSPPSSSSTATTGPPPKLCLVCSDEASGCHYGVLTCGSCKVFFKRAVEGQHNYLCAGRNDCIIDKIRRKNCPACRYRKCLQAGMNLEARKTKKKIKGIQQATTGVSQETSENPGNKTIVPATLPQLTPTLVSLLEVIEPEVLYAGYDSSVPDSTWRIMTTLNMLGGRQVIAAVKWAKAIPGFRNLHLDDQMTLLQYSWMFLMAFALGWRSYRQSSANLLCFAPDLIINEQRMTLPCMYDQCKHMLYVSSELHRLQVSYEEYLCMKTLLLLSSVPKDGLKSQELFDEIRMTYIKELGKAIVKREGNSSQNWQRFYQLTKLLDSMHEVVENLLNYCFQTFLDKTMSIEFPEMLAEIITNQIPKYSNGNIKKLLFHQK
Kind of data set: Human glucocorticoid receptor. It is filed as cell-based. As to conditions: transiently GR-transfected MDA-MB-231 cells, 100 nM dexamethasone, 50 μM CA. In a few lines:
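MDA-MB-231 cells transiently transfected, via Lipofectin, with a GR response element–luciferase reporter or a negative-control reporter. Seeded at 5000 cells/well for 12 h at 37 °C, then switched to phenol red–free DMEM with 2% charcoal-stripped FBS. Test compound (50 µM) or DMSO added 1 h before 100 nM dexamethasone induction; 4 h treatment. Luciferase luminescence read; n = 3, means ± SEM.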

The target in the next data set is T2, Human PPARγ (Homo sapiens, UniProt P37231).
T2 sequence (P37231 238-505 limits assumed): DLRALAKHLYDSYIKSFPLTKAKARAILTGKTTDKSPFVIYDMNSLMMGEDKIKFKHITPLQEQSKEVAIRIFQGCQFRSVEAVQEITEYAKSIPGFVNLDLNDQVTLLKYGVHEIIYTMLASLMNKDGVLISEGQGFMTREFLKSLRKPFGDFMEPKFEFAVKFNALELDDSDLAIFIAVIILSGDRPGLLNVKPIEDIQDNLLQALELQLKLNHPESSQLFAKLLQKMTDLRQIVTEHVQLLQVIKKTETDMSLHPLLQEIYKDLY
Kind of data set: Human PPARγ reporter antagonist assay. It is filed as cell-based. The note with it: stimulation by rosiglitazone (20 nM); 40 μM to 2 nM.

Data set [1] concerns human visceral and subcutaneous preadipocytes. Kind of data set: Preadipocyte differentiation assay. Type of data set: cell-based. In a few lines: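 Human visceral or subcutaneous preadipocytes (≤ passage 3) plated at 100,000 cells/well and grown to confluency. Day 0: induction medium ± hydrocortisone hemisuccinate (50 µg/mL) plus vehicle (0.2% DMSO), rosiglitazone (2 µM) or test compound (50, 100 µM); non-differentiating medium as control. Differentiation medium plus treatment from 48 h, refreshed every 48–72 h for 9–14 days. Fixed in 10% buffered formaldehyde; Oil Red O relatively quantified.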

The test system of data set [2] is Normal mouse fibroblast (ATCC: CRL-2907). Kind of data set: Nascent. It is filed as cell-based. As to conditions: CA 50 μM, 2 h. In a few lines:
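Mouse embryonic fibroblasts (CRL-2907) seeded at 2 × 10^4/well on 1% gelatin-coated slides and cultured 12 h at 37 °C in phenol red–free IMDM with 10% FBS. Test compound (50 µM) or DMSO given 2 h before click labelling with an alkyne o-propargyl-puromycin probe. Cycloheximide (20 nM, 30 min prior) served as positive control. Confocal imaging at 20×; whole-image montage quantified.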

In data set [3] the test system is 11β-HSD1, PPARγ, PGC-1α protein expression in 3T3-L1. In words: Western blot analysis during 3T3-L1 adipogenesis. It is filed as cell-based, murine. The procedure, abridged: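 3T3-L1 cells in non-differentiating medium, differentiating medium, differentiating medium + rosiglitazone, or differentiating medium + test compound (50 µM); sampled on days 3 and 7. Lysed in Tris/NaCl/EDTA/EGTA buffer with Triton X-100, deoxycholate, SDS, glycerol and protease/phosphatase inhibitors. 30 µg total protein loaded; tubulin used as loading control. Bands quantified; n = 3, means ± SEM.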
In general terms: Immunoblotting shows a protein as a band on a membrane.

The next data set concerns 3T3-L1 cells. Kind of data set: Mitochondria evaluation by confocal microscopy. Type of data set: cell-based, murine. As to conditions: 3T3-L1 adipogenesis assay, day 7, CA 50 μM. The procedure, abridged: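 3T3-L1 cells put through the adipogenesis protocol in 8-well chambers, test compound 50 µM. On day 7, live cells stained with MitoTracker Deep Red (50 nM final) and Hoechst 33342, PBS-washed, and imaged by spinning-disk confocal at 63×. Mean mitochondrial tracker intensity quantified.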

In the next data set the test system is 11β-HSD2. As to conditions: cited from earlier work.
For another data set, the system named is 3T3-L1. In words: Cytotoxicity assay. Type of data set: cell-based, murine. As to conditions: 3T3-L1; tested concentrations up to 1mM.
For data set [4], the system named is 11β-HSD1 in J774.1 macrophage. The note with it: LPS activated murine J774.1 macrophage; cited from earlier work.
For data set [5], the system named is 3T3-L1 adipogenesis gene transcripts. In words: qRT-PCR gene expression during 3T3-L1 adipogenesis. Type of data set: cell-based, murine. The procedure, abridged: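 Steady-state transcript levels measured by qRT-PCR in 3T3-L1 cells going through the induction/insulin differentiation protocol, on days 0, 1, 2 and 7. Treated cells compared with differentiating-medium and non-differentiating-medium controls.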
Background: Quantitative PCR measures a nucleic acid by following its amplification.

A further data set has as its target Human 11β-HSD1 (Homo sapiens, UniProt P28845, C272S). Kind of data set: Biochemical assay of 11β-HSD1. As to conditions: 11β-HSD1 Ki.
The next data set is described as follows: Solubility. Type of data set: physicochemical.

Sequence of Human 11β-HSD1 (P28845 24-292 C272S): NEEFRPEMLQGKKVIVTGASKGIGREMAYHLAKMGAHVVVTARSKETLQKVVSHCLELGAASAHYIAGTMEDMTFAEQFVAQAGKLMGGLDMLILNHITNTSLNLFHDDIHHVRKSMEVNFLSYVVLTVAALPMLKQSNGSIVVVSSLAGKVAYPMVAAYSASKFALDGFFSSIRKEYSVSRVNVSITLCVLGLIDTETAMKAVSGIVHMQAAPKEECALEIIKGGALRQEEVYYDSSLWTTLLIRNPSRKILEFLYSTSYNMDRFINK

As to `CC1=CC[C@@]2(C[C@H]1O)[C@@H](C(C)C)CC[C@H]2C(=O)O` (single isomer, unassigned) [ent-1, (−)-Colletoic Acid], the EC50 at 72 h in “Cytotoxicity assay” is more than 500 µM.

`CC1=CC[C@@]2(C[C@@H]1O)[C@@H](C(=O)O)CC[C@H]2C(C)C` [Compound 1, (+)-colletoic acid]: the “effect on adipogenesis when added after day 3” value in the data set on 3T3-L1 preadipocytes (3T3-L1) is “little to no significant effect”. Besides, the “inhibition of adipogenesis (Oil Red O staining)” value in the data set on 3T3-L1 preadipocytes (3T3-L1, 7 days, compound added at induction, CA 50–100 μM) is recorded as “clearly inhibited adipogenesis”. In the data set on 3T3-L1 preadipocytes (3T3-L1, CA 50 μM), the “lipid droplets (LipidTox) compared to NDM control cells” value is recorded as “no significant difference”. The GR activation result on Human GR is “did not inhibit GR activation”. Further, the PPARγ antagonistic activity result at Human PPARγ is listed as “no quantifiable PPARγ antagonistic activity”. Also, the “effect when added at day 3 after induction” value in data set [1] (human preadipocytes) is reported as “no quantifiable effect”. For the same compound, the “inhibition of adipogenesis in human preadipocytes” value in data set [1] (human visceral and subcutaneous preadipocytes, 10–14 days, CA 50–100 μM) is “modest inhibition of adipogenesis”. Besides, the “global protein synthesis compared to DMSO control” value in data set [2] is recorded as “No significant changes”. In addition, the “PGC-1α, 11β-HSD1 and PPARγ protein expression” value in [3] (3T3-L1, day 3, CA 50 μM) is “No significant change”. Further, the “PGC-1α, 11β-HSD1 and PPARγ protein expression” value in [3] (3T3-L1, day 7, CA 50 μM) is recorded as “down-regulation”. Further, the “mitochondrial mass (mitochondrial tracker mean intensity)” value in the data set with 3T3-L1 cells is “less mitochondrial mass”. For the same compound, in the data set with 11β-HSD2, the 11β-HSD2 inhibition result is on record as “no observable 11β-HSD2 inhibition”. In addition, the “cytotoxicity (cell viability)” value in the data set with 3T3-L1 is “no cytotoxicity”. Further, in “Cytotoxicity assay”, the EC50 at 72 h is more than 500 µM. In data set [4], the “conversion of [3H]-cortisone to [3H]-cortisol” value was “inhibits the conversion”. In addition, in [5] (3T3-L1), the “FABP4 and FASN mRNA expression, lower than in differentiated control cells” value is “at least 10 fold”; the “PGC-1α mRNA expression, differentiated control cells versus CA-treated cells” value is “at least ten-fold greater”. Besides, in [5] (3T3-L1, day 1–2, vs differentiated control), the “C/EBPα, β and δ mRNA expression” value was “significant reduction”. Further, the “PPARγ and PGC-1α mRNA expression level” value in [5] (3T3-L1, vs differentiated cells) is on record as “greatly reduced”. Besides, in data set [5] (3T3-L1, vs differentiated control cells), the “11β-HSD1 mRNA expression” value is given as “reduced”.

Regarding `CC1(C)[C@@H](OC(=O)CCC(=O)O)CC[C@]2(C)[C@H]3C(=O)C=C4[C@@H]5C[C@@](C)(C(=O)O)CC[C@]5(C)CC[C@@]4(C)[C@]3(C)CC[C@@H]12` [Compound 4, carbenoxolone, reference compound], the EC50 at 72 h in the data set “Cytotoxicity assay” was more than 500 µM.

In the case of `COC(=O)[C@H]1CC[C@@H](C(C)C)[C@@]12CC=C(C)[C@@H](O)C2` [Compound 5], in “Cytotoxicity assay”, the EC50 at 72 h is more than 500 µM.

In “Cytotoxicity assay”, `CC1=CC[C@@]2(C[C@@H]1O)[C@@H](C(N)=O)CC[C@H]2C(C)C` [Compound 6] showed an EC50 at 72 h of more than 500 µM.

In the case of `CC1=CC[C@@]2(C[C@@H]1O)[C@H](C(=O)O)CC[C@H]2C(C)C` [Compound 7], the EC50 at 72 h in “Cytotoxicity assay” was more than 500 µM.

In the data set “Cytotoxicity assay”, `CC(=O)O[C@H]1C[C@]2(CC=C1C)[C@@H](C(=O)O)CC[C@H]2C(C)C` [Compound 8] yielded an EC50 at 72 h of more than 500 µM.

As to `CC1=CC[C@@]2(CC1=O)[C@@H](C(=O)O)CC[C@H]2C(C)C` [Compound 9], the EC50 at 72 h in the data set “Cytotoxicity assay” was more than 500 µM.

On to `CC1=CC[C@@]2([C@H](O)C1)[C@@H](C(=O)O)CC[C@H]2C(C)C` [Compound 10], for which, in the data set “Cytotoxicity assay”, the EC50 at 72 h was more than 500 µM.

In the data set “Cytotoxicity assay”, `CC(=O)O[C@@H]1C[C@@](C)(O)CC[C@]12[C@@H](C(=O)O)CC[C@H]2C(C)C` [Compound 11] gave an EC50 at 72 h of more than 500 µM.

As to `CC(C)[C@@H]1CC[C@H](C(=O)O)[C@]12C[C@@H](O)[C@@](C)(O)[C@@H](O)C2` [Compound 12], the EC50 at 72 h in “Cytotoxicity assay” is more than 500 µM.

`C=C1CC[C@@]2(C(OC)[C@@H]1O)[C@@H](C(=O)O)CC[C@H]2C(C)C` (stereo partly shown) [Compound 13] had an EC50 at 72 h in “Cytotoxicity assay” of more than 500 µM.

In the data set “Cytotoxicity assay”, `C=C1CC[C@@]2(C[C@@H]1OC(C)=O)[C@@H](C(=O)O)CC[C@H]2C(C)C` [Compound 14] registered an EC50 at 72 h of more than 500 µM.

The compound `C=C1CC[C@@]2(C[C@@H]1O)[C@@H](C(=O)O)CC[C@H]2C(C)C` [Compound 15] returned an EC50 at 72 h in the data set “Cytotoxicity assay” of more than 500 µM.

Consider `C=C1CC[C@]2(C[C@@H]1O)[C@H](C)CC[C@@H]2C(=O)O` [Compound 16], for which the “activity relative to compound 15” value at Human 11β-HSD1 is “five-fold less activity”. Besides, the EC50 at 72 h in the data set “Cytotoxicity assay” is more than 500 µM.

In the data set “Cytotoxicity assay”, `CC1=CC[C@@]2([C@H](O)C1)[C@@H](C(=O)O)CC[C@H]2C1CCCCC1` [Compound 18] gave an EC50 at 72 h of more than 500 µM.

Take `CC1=CC[C@@]2(C=C1)[C@@H](C(=O)O)CC[C@H]2C1CCCCC1` [Compound 19]: in “Solubility”, the solubility properties entry is “acceptable and similar to CA”.

`CC1=CC[C@@]2(C[C@@H]1O)[C@@H](C(=O)O)CC[C@H]2C1CCCCC1` [Compound 20]: the “increase of potency over CA” value at Human 11β-HSD1 is listed as “three-fold increase of potency; also recorded: three-fold increase in potency”. For the same compound, in “Solubility”, the solubility properties entry was “acceptable and similar to CA”. In “Cytotoxicity assay”, this compound yielded an EC50 at 72 h of more than 500 µM.

As usually defined, the EC50 is the concentration giving half of the maximal effect.
